Assay outcomes as filed in PubChem.
OX1R antag-1 – antagonists of human orexin 1 receptor (OX1R) | inhibition, % at 6.6 µM | OX1R-expressing cells, FRET antagonist read-out | 330,000 tested, 1.8% active | O43613 | AID 485270; in the data active means inhibition mostly above about 38%, no sharp cut-off; inactive means mostly below about 40%;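 further: 0% = agonist challenge alone and 100% = reference antagonist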
OX1R antag-2 – antagonists of human orexin 1 receptor | inhibition, % at 5 µM | CHO/OX1R cells, Fluo-8 calcium fluorescence, orexin A | 330,000 tested, 0.43% active;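 active means inhibition above its plate's threshold, mean inhibition of all tested compounds on the plate plus 3 SD, cut at about 37% in these data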;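 further: 0% = orexin A challenge wells and 100% = SB-334867-A antagonist wells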
GPR7 antag – blocks human GPR7 receptor signaling | P48145 | GPR7-expressing cells, fluorescence antagonist assay | inhibition, % at 4.4 µM | 290,000 tested, 1.1% active | AID 1861; in the data active means inhibition above about 16%, passing the limit was not always enough;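 further: cells stimulated with the agonist NPW; 0% = agonist with vehicle and 100% = vehicle without agonist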
GalR3 antagonist – blocks the human galanin receptor 3; inhibition, % at 3 µM; AID 651719; 360,000 tested, 0.44% active; HEK293 GalR3-CNG cAMP membrane potential fluorescence; galR3 body fused to GalR1 C-terminus; O60755;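 active means inhibition above the screen-wide average plus 3 SD, cut at about 13% in these data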;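 further: forskolin and galanin both at EC90 stimulate the cells; cAMP rise reported by CNG channel membrane potential dye signal; 0% = forskolin plus galanin with DMSO and 100% = forskolin alone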
Target sequence (O60755 1-299 limits assumed): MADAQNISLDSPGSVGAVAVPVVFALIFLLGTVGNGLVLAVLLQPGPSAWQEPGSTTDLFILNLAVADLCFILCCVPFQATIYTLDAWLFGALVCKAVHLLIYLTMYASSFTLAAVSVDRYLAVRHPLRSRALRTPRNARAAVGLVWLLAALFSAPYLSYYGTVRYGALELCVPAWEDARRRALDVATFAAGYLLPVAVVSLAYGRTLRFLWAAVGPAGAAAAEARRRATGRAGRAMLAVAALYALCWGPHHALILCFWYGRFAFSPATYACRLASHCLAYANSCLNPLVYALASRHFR
CHO parental Ca – counter-screen for OX1R antagonists: effect in parental CHO cells. parental CHO-K1, ATP-induced calcium, Fluo-8 fluorescence. inhibition, % at 5.6 µM. 330,000 tested, 0.63% active. AID 463079;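 active means inhibition above that plate's mean sample inhibition plus 3 SD, cut at about 26% in these data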;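 further: 0% = ATP-challenged DMSO wells and 100% = DMSO wells without ATP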
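Material – parental CHO cells · Reagent – ATP stimulus · Compound – single nominal dose of 5.6 µM per compound · Detection – Fluo-8 fluorescence · Read-out basis – percent inhibition of calcium signal · Controls – ATP-challenged DMSO wells low, unchallenged DMSO wells high · Repeats – no replicates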
OX1R HTRF confirm – confirmation of human orexin 1 receptor antagonists, HTRF format | shares compounds with OX1R antag-1 | OX1R-expressing cells, HTRF antagonist assay | inhibition, % at 6.6 µM | 1,800 tested, 49% active | AID 492964; in the data active means inhibition above about 55%;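 further: CHO cells expressing OX1R stimulated with orexin A at about EC80; 0% = agonist challenge alone and 100% = reference antagonist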
CHO-K1 HTRF – signal in parental CHO-K1 cells, OX1R antagonist counter-screen; shares compounds with OX1R antag-1; HTRF counterscreen; inhibition, % at 6.6 µM; 1,800 tested, 48% active; AID 493232; in the data active means inhibition above about 17%;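 further: 0% = agonist challenge with vehicle and 100% = vehicle alone without agonist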
Active calls of the source: *. An excerpt weighted towards active compounds, which were near 3.1% of everything screened.

Results for O=C(Nc1cccc(Cl)c1)Nc1ccc(Br)cc1F ?
OX1R antag-1: 82*; OX1R antag-2: 15; GPR7 antag: -2; GalR3 antagonist: -5; CHO parental Ca: 10; OX1R HTRF confirm: 36; CHO-K1 HTRF: 15

What do the screens show for `O=C(NC1CCCCC1)c1sc(=S)n2c1[nH]c(=O)c1ccccc12`?
OX1R antag-1: 82*; OX1R antag-2: -17; GPR7 antag: -5; GalR3 antagonist: -4; CHO parental Ca: -3; OX1R HTRF confirm: 56*; CHO-K1 HTRF: 10

Results for COc1ccc(S(=O)(=O)NC(C)(C)C)cc1-c1nnc2c3ccccc3c(C)nn12 ?
OX1R antag-1: 22; OX1R antag-2: -13; GPR7 antag: -6; GalR3 antagonist: -1; CHO parental Ca: -5

How did COc1cccc2sc3cc(NCc4ccc5c(c4)OCO5)ccc3c(=O)c12 do in these assays?
OX1R antag-1: 23; OX1R antag-2: -15; GalR3 antagonist: -6; CHO parental Ca: -17

Results for O=[N+]([O-])c1cccc(COc2ncnc3cc([N+](=O)[O-])ccc23)c1 ?
OX1R antag-1: 91*; OX1R antag-2: -20; GPR7 antag: -11; GalR3 antagonist: -6; CHO parental Ca: -4; OX1R HTRF confirm: 46; CHO-K1 HTRF: 48*

Results for Nc1ncc(-c2ccc([N+](=O)[O-])cc2)cn1 ?
OX1R antag-1: 105*; OX1R antag-2: -1; GPR7 antag: -12; GalR3 antagonist: -1; CHO parental Ca: -11; OX1R HTRF confirm: 39; CHO-K1 HTRF: 41*

How did COc1cc([N+](=O)[O-])c(C(=O)N2CCOCC2)c([N+](=O)[O-])c1 do in these assays?
OX1R antag-1: 94*; OX1R antag-2: 10; GPR7 antag: -5; GalR3 antagonist: 7; CHO parental Ca: -5; OX1R HTRF confirm: 45; CHO-K1 HTRF: 42*

What do the screens show for `COc1cccc(OC2(C)CCN(Cc3cccn3-c3nccs3)C2)c1` (stereo not drawn)?
GalR3 antagonist: -10

What do the screens show for `Cn1c(=O)c(=O)n(C)c2cc([N+](=O)[O-])c([N+](=O)[O-])cc21`?
OX1R antag-1: 115*; OX1R antag-2: 0; GPR7 antag: -15; GalR3 antagonist: 0; CHO parental Ca: -6; OX1R HTRF confirm: 43; CHO-K1 HTRF: 63*

How did CC(=O)C1=C(C)N(Cc2ccc(Br)cc2)C(=S)NC1c1cccc(F)c1 (stereo not drawn) do in these assays?
GalR3 antagonist: -9

Results for O=C(NCC(=O)N1CCN(C(c2ccccc2)c2ccccc2)CC1)c1ccccc1Br ?
GalR3 antagonist: 4

What do the screens show for `CCCN1CCC(=NNc2ccc(S(N)(=O)=O)cc2[N+](=O)[O-])CC1`?
OX1R antag-1: 85*; OX1R antag-2: 0; GPR7 antag: -17; GalR3 antagonist: -2; CHO parental Ca: -5; OX1R HTRF confirm: 38; CHO-K1 HTRF: 56*

How did COc1ccc(F)c(CN2CCC(CO)(Cc3cccc(C(F)(F)F)c3)CC2)c1 do in these assays?
OX1R antag-1: 14; OX1R antag-2: -33; GPR7 antag: 18; GalR3 antagonist: -4; CHO parental Ca: -2

Results for COC(=O)C1=C(C)N(Cc2ccc(Br)cc2)C(=S)NC1c1cccc(F)c1 (stereo not drawn) ?
GalR3 antagonist: -7

What do the screens show for `CCOC(=O)/C(C#N)=C\C=C1C=CN(C)C=C1`?
OX1R antag-1: 100*; OX1R antag-2: 3; GPR7 antag: -3; GalR3 antagonist: -3; CHO parental Ca: 6; OX1R HTRF confirm: 51; CHO-K1 HTRF: 62*

How did CC1CN(C(=O)COC(=O)c2cc(Cl)ccc2Cl)CC(C)O1 (stereo not drawn) do in these assays?
OX1R antag-1: 2; OX1R antag-2: -16; GPR7 antag: 6; GalR3 antagonist: -8; CHO parental Ca: -12

Results for O=C(O)c1cccc(Nc2ccc3nonc3c2[N+](=O)[O-])c1 ?
OX1R antag-1: 92*; OX1R antag-2: -3; GPR7 antag: -6; GalR3 antagonist: 2; CHO parental Ca: 2; OX1R HTRF confirm: 58*; CHO-K1 HTRF: 97*

What do the screens show for `COC(=O)c1cc2c(c3c4cc(OC)ccc4n(S(=O)(=O)c4cccc(C)c4)c13)C(=O)N(Cc1ccc(C(F)(F)F)cc1)C2`?
GalR3 antagonist: -4
